Bridge positions count the residues as written; N and C are the ends. Square brackets hold non-standard residues; d marks the D form. Peptide text beside a SMILES is read from it. I, II: the chains in the order shown. pGlu = O=C1CC[C@@H](C(=O)O)N1

In this test the test system is C6. In words: Relative potency for induction of Colony-Stimulating activity(CSA) of C6 stromal line. It counts as functional, Mus musculus. On the set-up: reference not given here. The method in brief:
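Murine C6 stromal cells (or subclone C6.4) were grown to confluence in RPMI with 10% FBS, then switched to serum-free medium with peptide (initially 0.001–1000 ng/mL, log doses, duplicate wells). Exposure was 1 h at 37 °C, followed by washing, and conditioned supernatant was collected 24 h later. Supernatant (10–2.5% v/v) plus C57Bl/6 femoral marrow went into 0.3% agar with 15% FBS for 7 days. Colonies of >50 cells were counted in triplicate. EC50 was taken from the ascending curve and expressed relative to the reference peptide.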
For the molecule `NCCCC[C@H](NC(=O)[C@H](CCCC[C@H](NC(=O)[C@H](CC(=O)O)NC(=O)[C@H](CC(=O)O)NC(=O)[C@@H]1CCC(=O)N1)C(=O)N[C@@H](CCCCN)C(=O)O)NC(=O)[C@H](CC(=O)O)NC(=O)[C@H](CC(=O)O)NC(=O)[C@@H]1CCC(=O)N1)C(=O)O`, the Relative potency was 1.
With `NC(=O)CC[C@H](NC(=O)[C@H](CC[C@H](NC(=O)[C@H](CO)NC(=O)[C@H](CO)NC(=O)c1ccccn1)C(=O)N[C@@H](CCC(N)=O)C(N)=O)NC(=O)[C@H](CO)NC(=O)[C@H](CO)NC(=O)c1ccccn1)C(N)=O`, the Relative potency is listed as under 1e-06.
The value for `NCCCC[C@H](NC(=O)[C@@H](CCCC[C@@H](NC(=O)[C@H](CC(=O)O)NC(=O)[C@H](CCC(=O)O)NC(=O)[C@@H]1CCC(=O)N1)C(=O)N[C@@H](CCCCN)C(=O)O)NC(=O)[C@H](CC(=O)O)NC(=O)[C@H](CCC(=O)O)NC(=O)[C@@H]1CCC(=O)N1)C(=O)O` was under 1e-06; that for `NCCCC[C@H](NC(=O)[C@H](CCCC[C@H](NC(=O)[C@H](CC(=O)O)NC(=O)[C@H](CCC(=O)O)NC(=O)[C@@H]1CCC(=O)N1)C(=O)N[C@@H](CCCCN)C(N)=O)NC(=O)[C@H](CC(=O)O)NC(=O)[C@H](CCC(=O)O)NC(=O)[C@@H]1CCC(=O)N1)C(N)=O` was 1; that for `NCCCC[C@H](NC(=O)[C@H](CCCC[C@H](NC(=O)[C@H](CCC(=O)O)NC(=O)[C@H](CCC(=O)O)NC(=O)[C@@H]1CCC(=O)N1)C(=O)N[C@@H](CCCCN)C(=O)O)NC(=O)[C@H](CCC(=O)O)NC(=O)[C@H](CCC(=O)O)NC(=O)[C@@H]1CCC(=O)N1)C(=O)O` was 1.
Molecule `NCCCC[C@H](NC(=O)[C@H](CCCC[C@H](NC(=O)[C@H](CC(=O)O)NC(=O)[C@H](CCC(=O)O)NC(=O)[C@H]1CCC(=O)N1)C(=O)N[C@@H](CCCCN)C(=O)O)NC(=O)[C@H](CC(=O)O)NC(=O)[C@H](CCC(=O)O)NC(=O)[C@H]1CCC(=O)N1)C(=O)O` registered a Relative potency of 0.0001.
The value for `NCCCC[C@H](NC(=O)[C@H](CCCCCC[C@H](NC(=O)[C@H](CC(=O)O)NC(=O)[C@H](CCC(=O)O)NC(=O)[C@@H]1CCC(=O)N1)C(=O)N[C@@H](CCCCN)C(=O)O)NC(=O)[C@H](CC(=O)O)NC(=O)[C@H](CCC(=O)O)NC(=O)[C@@H]1CCC(=O)N1)C(=O)O` was under 1e-06.
For the molecule `NCCCC[C@H](NC(=O)[C@H](CCCCC[C@H](NC(=O)[C@H](CC(=O)O)NC(=O)[C@H](CCC(=O)O)NC(=O)[C@@H]1CCC(=O)N1)C(=O)N[C@@H](CCCCN)C(=O)O)NC(=O)[C@H](CC(=O)O)NC(=O)[C@H](CCC(=O)O)NC(=O)[C@@H]1CCC(=O)N1)C(=O)O`, the Relative potency is listed as under 1e-06.
Next, `NCCCC[C@H](NC(=O)[C@H](CCCC[C@H](NC(=O)[C@H](CC(=O)O)NC(=O)[C@H](CCC(=O)O)NC(=O)[C@@H]1CCCO1)C(=O)N[C@@H](CCCCN)C(=O)O)NC(=O)[C@H](CC(=O)O)NC(=O)[C@H](CCC(=O)O)NC(=O)[C@@H]1CCCO1)C(=O)O`: under 1e-06.
`NCCCC[C@@H](NC(=O)[C@H](CCCC[C@H](NC(=O)[C@H](CC(=O)O)NC(=O)[C@H](CCC(=O)O)NC(=O)[C@@H]1CCC(=O)N1)C(=O)N[C@H](CCCCN)C(=O)O)NC(=O)[C@H](CC(=O)O)NC(=O)[C@H](CCC(=O)O)NC(=O)[C@@H]1CCC(=O)N1)C(=O)O` returned a Relative potency of under 1e-06.
In turn, `CCCC[C@H](NC(=O)[C@H](CCCC[C@H](NC(=O)[C@H](C)NC(=O)[C@H](CO)NC(=O)c1ccccn1)C(=O)N[C@@H](CCCC)C(N)=O)NC(=O)[C@H](C)NC(=O)[C@H](CO)NC(=O)c1ccccn1)C(N)=O` registered a Relative potency of under 1e-06.
Next, `NCCC[C@H](NC(=O)[C@H](CCCC[C@H](NC(=O)[C@H](CC(=O)O)NC(=O)[C@H](CCC(=O)O)NC(=O)[C@@H]1CCC(=O)N1)C(=O)N[C@@H](CCCN)C(=O)O)NC(=O)[C@H](CC(=O)O)NC(=O)[C@H](CCC(=O)O)NC(=O)[C@@H]1CCC(=O)N1)C(=O)O`: under 1e-06; `NCCCC[C@H](NC(=O)[C@H](CC[C@H](NC(=O)[C@H](CC(=O)O)NC(=O)[C@H](CCC(=O)O)NC(=O)c1ccccn1)C(=O)N[C@@H](CCCCN)C(N)=O)NC(=O)[C@H](CC(=O)O)NC(=O)[C@H](CCC(=O)O)NC(=O)c1ccccn1)C(N)=O`: 100; `NCCCC[C@H](NC(=O)[C@H](CCCC[C@H](NC(=O)[C@H](CC(=O)O)NC(=O)[C@H](CO)NC(=O)c1ccccn1)C(=O)N[C@@H](CCCCN)C(=O)O)NC(=O)[C@H](CC(=O)O)NC(=O)[C@H](CO)NC(=O)c1ccccn1)C(=O)O`: 100.
The value for `NCCCC[C@H](NC(=O)[C@H](CCCC[C@H](NC(=O)[C@H](CC(=O)O)NC(=O)[C@H](CCC(=O)O)NC(=O)C1CCCCC1)C(=O)N[C@@H](CCCCN)C(=O)O)NC(=O)[C@H](CC(=O)O)NC(=O)[C@H](CCC(=O)O)NC(=O)C1CCCCC1)C(=O)O` was under 1e-06; that for `NCCCC[C@H](NC(=O)[C@H](CCCC[C@H](NC(=O)[C@H](CC(=O)O)NC(=O)[C@H](CCC(=O)O)NC(=O)c1cccs1)C(=O)N[C@@H](CCCCN)C(=O)O)NC(=O)[C@H](CC(=O)O)NC(=O)[C@H](CCC(=O)O)NC(=O)c1cccs1)C(=O)O` was under 1e-06; that for `NCCCC[C@H](NC(=O)[C@H](CCC(=O)O)NC(=O)[C@@H]1CCC(=O)N1)C(=O)N[C@@H](CCCC[C@H](NC(=O)[C@H](CCCCN)NC(=O)[C@H](CCC(=O)O)NC(=O)[C@@H]1CCC(=O)N1)C(=O)N[C@@H](CC(=O)O)C(=O)O)C(=O)N[C@@H](CC(=O)O)C(=O)O` was under 1e-06.
As for `NCCCC[C@H](NC(=O)[C@H](CCCC[C@H](NC(=O)[C@@H](CC(=O)O)NC(=O)[C@H](CCC(=O)O)NC(=O)[C@@H]1CCC(=O)N1)C(=O)N[C@@H](CCCCN)C(=O)O)NC(=O)[C@@H](CC(=O)O)NC(=O)[C@H](CCC(=O)O)NC(=O)[C@@H]1CCC(=O)N1)C(=O)O`, the Relative potency was under 1e-06.
Next, `NCCCC[C@H](NC(=O)[C@H](CCC[C@H](NC(=O)[C@H](CC(=O)O)NC(=O)[C@H](CCC(=O)O)NC(=O)[C@@H]1CCC(=O)N1)C(=O)N[C@@H](CCCCN)C(=O)O)NC(=O)[C@H](CC(=O)O)NC(=O)[C@H](CCC(=O)O)NC(=O)[C@@H]1CCC(=O)N1)C(=O)O`: under 1e-06; `NCCCC[C@H](NC(=O)[C@H](CCCC[C@H](NC(=O)[C@H](CC(=O)O)NC(=O)[C@H](CCC(=O)O)NC(=O)c1ccc2ccccc2n1)C(=O)N[C@@H](CCCCN)C(=O)O)NC(=O)[C@H](CC(=O)O)NC(=O)[C@H](CCC(=O)O)NC(=O)c1ccc2ccccc2n1)C(=O)O`: under 1e-06; `NCCCC[C@@H](CO)NC(=O)[C@H](CCCC[C@H](NC(=O)[C@H](CC(=O)O)NC(=O)[C@H](CCC(=O)O)NC(=O)[C@@H]1CCC(=O)N1)C(=O)N[C@H](CO)CCCCN)NC(=O)[C@H](CC(=O)O)NC(=O)[C@H](CCC(=O)O)NC(=O)[C@@H]1CCC(=O)N1`: under 1e-06.
Next, `NCCCC[C@H](NC(=O)[C@H](CCCC[C@H](NC(=O)[C@H](CC(=O)O)NC(=O)[C@H](CO)NC(=O)[C@@H]1CCC(=O)N1)C(=O)N[C@@H](CCCCN)C(=O)O)NC(=O)[C@H](CC(=O)O)NC(=O)[C@H](CO)NC(=O)[C@@H]1CCC(=O)N1)C(=O)O`: 10; `NCCCC[C@H](NC(=O)[C@H](CC[C@H](NC(=O)[C@H](CC(=O)O)NC(=O)[C@H](CCC(=O)O)NC(=O)[C@@H]1CCC(=O)N1)C(=O)N[C@@H](CCCCN)C(=O)O)NC(=O)[C@H](CC(=O)O)NC(=O)[C@H](CCC(=O)O)NC(=O)[C@@H]1CCC(=O)N1)C(=O)O`: 1000.
As for `N=C(N)NCCC[C@@H](NC(=O)[C@H](CCCC[C@H](NC(=O)[C@H](CC(=O)O)NC(=O)[C@H](CCC(=O)O)NC(=O)[C@@H]1CCC(=O)N1)C(=O)N[C@H](CCCNC(=N)N)C(=O)O)NC(=O)[C@H](CC(=O)O)NC(=O)[C@H](CCC(=O)O)NC(=O)[C@@H]1CCC(=O)N1)C(=O)O`, the Relative potency was under 1e-06.
The value for `NCCCC[C@H](NC(=O)[C@H](CC[C@H](NC(=O)[C@H](CC(=O)O)NC(=O)[C@H](CO)NC(=O)c1ccccn1)C(=O)N[C@@H](CCCCN)C(=O)O)NC(=O)[C@H](CC(=O)O)NC(=O)[C@H](CO)NC(=O)c1ccccn1)C(=O)O` was 10000; that for `NCCCC[C@H](NC(=O)[C@H](CSSC[C@H](NC(=O)[C@H](CC(=O)O)NC(=O)[C@H](CCC(=O)O)NC(=O)[C@@H]1CCC(=O)N1)C(=O)N[C@@H](CCCCN)C(=O)O)NC(=O)[C@H](CC(=O)O)NC(=O)[C@H](CCC(=O)O)NC(=O)[C@@H]1CCC(=O)N1)C(=O)O` (I: [pGlu]EDCK-OH / II: [pGlu]EDCK-OH; disulfide I:4-II:4) was 0.01; that for `NCCCC[C@H](NC(=O)[C@H](CCCC[C@H](NC(=O)[C@H](CC(=O)O)NC(=O)[C@H](CCC(=O)O)NC(=O)[C@@H]1CCC(=O)N1)C(=O)N[C@@H](CCCCN)C(=O)O)NC(=O)[C@H](CC(=O)O)NC(=O)[C@H](CCC(=O)O)NC(=O)[C@@H]1CCC(=O)N1)C(=O)O` [GLASPIMOD] was 1.

Values taken from ChEMBL document CHEMBL1129650, “Structure-activity relationships of novel hematoregulatory peptides” (1996).
